Rate (delta OD340 min-1), Equilibrium OD340 and Rate data for four compounds are collected here from ChEMBL document CHEMBL1132707, “1-(N-alkylamino)-11-(N-ethylamino)-4,8-diazaundecanes: simple synthetic polyamine analogues that differentially alter tubulin polymerization” (J Med Chem, 1999).

What all share (type): protein assay
Experiment [1] has as its target T1, Tubulin (Bos taurus) (UniProt Q6B856+Q862L2+Q862F3). Nature of the experiment: The compound was evaluated for its effect on tubulin polymerization in the absence of MAPS as rate =change in OD340/min. In a few lines:
(§1)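 MAP-free purified tubulin, thawed immediately before use. Buffer A (0.1 M MES pH 6.7, 1.0 mM MgCl2, 0.5 mM EGTA), no GTP or organic solvent, with 1 mM analogue (or analogue plus 1 mM spermine), warmed to 37 °C. Started by 10-fold dilution of 10 mg/mL tubulin. OD340 followed from 30 s, equilibrium read at 10 min. At least three determinations, variation ≤10%.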

For experiment [2], the target named is T1, Tubulin (Bos taurus). In words: The compound (1 mM) + spermine (1 mM) mixture was evaluated for its effects on tubulin polymerization in the presence of MAPS as equilibrium reading (20 min reading). Summed up: (§2)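 MAP-rich tubulin, thawed just before the reaction. Buffer A (0.1 M MES pH 6.7, 1.0 mM MgCl2, 0.5 mM EGTA) containing 1 mM analogue (or analogue plus 1 mM spermine), equilibrated at 37 °C. Started by 7.5-fold dilution of 7.5 mg/mL tubulin. OD340 followed from 30 s, equilibrium read at 20 min. At least three determinations, variation ≤10%.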

Experiment [3] concerns the target T1, Tubulin (Bos taurus). In words: The compound was evaluated for its effect on tubulin polymerization in the presence of MAPS as equilibrium reading (20 min reading). In a few lines: as §2
The target in experiment [4] is T1, Tubulin (Bos taurus). In words: The compound (1 mM) + spermine (1 mM) mixture was evaluated for its effect on tubulin polymerization in the absence of MAPS as rate =change in OD340/min. Summed up:
as §1

Experiment [5] has as its target T1, Tubulin (Bos taurus). Nature of the experiment: The compound (1 mM) + spermine (1 mM) mixture was evaluated for its effects on tubulin polymerization in the absence of MAPS as equilibrium reading (10 min reading). In a few lines:
as §1

In experiment [6] the target is T1, Tubulin (Bos taurus). Nature of the experiment: The compound was evaluated for its effect on tubulin polymerization in the presence of MAPS as rate =change in OD340/min. In a few lines: as §2
For experiment [7], the target named is T1, Tubulin (Bos taurus). In words: The compound (1 mM) + spermine (1 mM) mixture was evaluated for its effects on tubulin polymerization in the presence of MAPS as rate =change in OD340/min. In a few lines:
as §2

In experiment [8] the target is T1, Tubulin (Bos taurus). Nature of the experiment: The compound was evaluated for its effect on tubulin polymerization in the absence of MAPS as equilibrium reading (10 min reading). In a few lines:
as §1

With `CCNCCCNCCCNCCCNC[C@@H](C)CC`, the Rate (delta OD340 min-1) on Tubulin (Bos taurus) [1] worked out at 0.69; on Tubulin (Bos taurus) [6], 0.021; at Tubulin (Bos taurus) [7], 0.069. In addition, the Equilibrium OD340 came out at 0.392 on Tubulin (Bos taurus) [2], 0.247 at Tubulin (Bos taurus) [3], 1.09 at Tubulin (Bos taurus) [5] and 1.79 at Tubulin (Bos taurus) [8]. For the same compound, the Rate on Tubulin (Bos taurus) [4] came to 0.205.

For the compound `NCCCNCCCCNCCCN`, the Rate (delta OD340 min-1) was found to be 0.14 on Tubulin (Bos taurus) [1] and 0.055 on Tubulin (Bos taurus) [6]. Further, the Equilibrium OD340 at Tubulin (Bos taurus) [3] stood at 0.624; at Tubulin (Bos taurus) [8], 1.31.

Turning to `CCNCCCNCCCNCCCNCC1CC1`, the Rate (delta OD340 min-1) at Tubulin (Bos taurus) [1] came to 0.096; on Tubulin (Bos taurus) [4] it was 0.131; at Tubulin (Bos taurus) [6], 0.036; at Tubulin (Bos taurus) [7], 0.031. Besides, the Equilibrium OD340 at Tubulin (Bos taurus) [2] stood at 0.514; at Tubulin (Bos taurus) [3] it was 0.098; on Tubulin (Bos taurus) [5], 1.08; on Tubulin (Bos taurus) [8] it was 0.563.

Turning to `CCNCCCNCCCNCCCNCC1CCCCCC1`, the Rate (delta OD340 min-1) was 0.37 at Tubulin (Bos taurus) [1], 0.131 at Tubulin (Bos taurus) [4], 0.25 on Tubulin (Bos taurus) [6] and 0.16 at Tubulin (Bos taurus) [7]. Also, the Equilibrium OD340 is 1.01 at Tubulin (Bos taurus) [2], 1.3 on Tubulin (Bos taurus) [3], 1.71 on Tubulin (Bos taurus) [5] and 2.42 on Tubulin (Bos taurus) [8].
